Key:
Conditions in all cases: stereoisomer not certain
OR2M3 (Homo sapiens) = target: T1, OR2M3 (Homo sapiens) (UniProt Q8NG83)
T1 sequence (whole entry): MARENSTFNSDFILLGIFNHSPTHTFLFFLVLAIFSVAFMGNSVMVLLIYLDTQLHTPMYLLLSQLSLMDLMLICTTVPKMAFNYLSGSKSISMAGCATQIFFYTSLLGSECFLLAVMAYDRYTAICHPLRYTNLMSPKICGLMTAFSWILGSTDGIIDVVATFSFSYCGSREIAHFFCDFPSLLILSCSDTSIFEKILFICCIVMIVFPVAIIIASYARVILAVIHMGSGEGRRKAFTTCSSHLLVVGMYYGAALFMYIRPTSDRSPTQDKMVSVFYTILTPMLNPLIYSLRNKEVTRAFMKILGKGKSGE
Procedure, shortened: (§1)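 Whether a receptor–molecule pair is responsive (active) rests on the original authors' judgment that its measured signal was statistically different from baseline. Pairs without that judgment are non-responsive (inactive). Sources used varied assay methods, commonly transient luciferase assays in mammalian cell lines.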

OR2T10 (Homo sapiens) = target: T2, OR2T10 (Homo sapiens) (UniProt Q8NGZ9)
T2 sequence (whole entry): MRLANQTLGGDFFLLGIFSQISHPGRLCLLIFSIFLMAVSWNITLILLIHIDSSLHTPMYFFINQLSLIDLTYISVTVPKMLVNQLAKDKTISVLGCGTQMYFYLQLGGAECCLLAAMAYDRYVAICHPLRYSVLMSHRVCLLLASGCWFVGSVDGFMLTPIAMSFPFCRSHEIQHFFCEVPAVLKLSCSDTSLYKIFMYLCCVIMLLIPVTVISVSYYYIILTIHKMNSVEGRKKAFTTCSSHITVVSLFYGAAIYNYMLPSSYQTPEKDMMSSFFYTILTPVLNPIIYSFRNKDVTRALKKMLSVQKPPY
Procedure, shortened: as §1

OR2K2 (Homo sapiens) = OR2K2 (Homo sapiens) (UniProt Q8NGT1)
Procedure, shortened: as §1

OR2L13 (Homo sapiens) = target: T3, OR2L13 (Homo sapiens) (UniProt Q8N349)
T3 sequence (whole entry): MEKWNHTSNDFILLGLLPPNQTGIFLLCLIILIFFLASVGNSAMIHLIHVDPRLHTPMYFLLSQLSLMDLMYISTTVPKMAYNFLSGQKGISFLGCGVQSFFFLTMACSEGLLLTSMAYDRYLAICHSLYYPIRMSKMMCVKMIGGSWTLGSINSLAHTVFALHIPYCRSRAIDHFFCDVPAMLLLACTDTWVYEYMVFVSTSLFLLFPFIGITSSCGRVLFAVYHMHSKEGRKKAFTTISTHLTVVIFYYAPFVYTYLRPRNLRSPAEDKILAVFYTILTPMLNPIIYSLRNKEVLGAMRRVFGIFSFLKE
Procedure, shortened: as §1

OR2L3 (Homo sapiens) = OR2L3 (Homo sapiens) (UniProt Q8NG85)
Procedure, shortened: as §1

OR2L5 (Homo sapiens) = OR2L5 (Homo sapiens) (UniProt Q8NG80)
Procedure, shortened: as §1

OR2L8 (Homo sapiens) = OR2L8 (Homo sapiens) (UniProt Q8NGY9)
Procedure, shortened: as §1

OR2M2 (Homo sapiens) = OR2M2 (Homo sapiens) (UniProt Q96R28)
Procedure, shortened: as §1

OR2M5 (Homo sapiens) = OR2M5 (Homo sapiens) (UniProt A3KFT3)
Procedure, shortened: as §1

OR2M7 (Homo sapiens) = target: T4, OR2M7 (Homo sapiens) (UniProt Q8NG81)
T4 sequence (whole entry): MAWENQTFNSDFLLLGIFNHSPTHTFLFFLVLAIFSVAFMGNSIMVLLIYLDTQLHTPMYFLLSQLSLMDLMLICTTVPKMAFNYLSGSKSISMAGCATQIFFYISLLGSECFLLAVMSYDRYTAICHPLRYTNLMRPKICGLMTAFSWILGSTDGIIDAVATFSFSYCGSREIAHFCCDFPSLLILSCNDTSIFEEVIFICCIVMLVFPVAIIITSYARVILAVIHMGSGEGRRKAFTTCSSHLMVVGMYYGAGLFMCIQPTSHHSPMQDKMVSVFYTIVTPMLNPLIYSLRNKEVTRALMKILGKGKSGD
Procedure, shortened: as §1

OR2S2 (Homo sapiens) = OR2S2 (Homo sapiens) (UniProt Q9NQN1)
Procedure, shortened: as §1

OR2T1 (Homo sapiens) = OR2T1 (Homo sapiens) (UniProt O43869)
Procedure, shortened: as §1

OR2T11 (Homo sapiens) = OR2T11 (Homo sapiens) (UniProt Q8NH01)
Procedure, shortened: as §1

OR2T12 (Homo sapiens) = OR2T12 (Homo sapiens) (UniProt Q8NG77)
Procedure, shortened: as §1

OR2J3 [1] = tested on: OR2J3
Procedure, shortened: as §1
Target sequence in this assay (as listed by the source): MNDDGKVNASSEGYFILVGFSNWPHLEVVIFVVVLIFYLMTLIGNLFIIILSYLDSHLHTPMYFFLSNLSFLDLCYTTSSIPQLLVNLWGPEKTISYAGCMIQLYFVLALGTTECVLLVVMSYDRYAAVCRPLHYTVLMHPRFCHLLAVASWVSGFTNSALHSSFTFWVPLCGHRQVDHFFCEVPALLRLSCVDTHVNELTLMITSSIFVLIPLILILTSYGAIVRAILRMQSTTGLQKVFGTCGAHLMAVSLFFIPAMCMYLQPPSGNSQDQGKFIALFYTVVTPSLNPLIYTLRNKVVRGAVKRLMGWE

OR2L2 (Homo sapiens) = OR2L2 (Homo sapiens) (UniProt Q8NH16)
Procedure, shortened: as §1

OR2M4 (Homo sapiens) = target: T5, OR2M4 (Homo sapiens) (UniProt Q96R27)
T5 sequence (whole entry): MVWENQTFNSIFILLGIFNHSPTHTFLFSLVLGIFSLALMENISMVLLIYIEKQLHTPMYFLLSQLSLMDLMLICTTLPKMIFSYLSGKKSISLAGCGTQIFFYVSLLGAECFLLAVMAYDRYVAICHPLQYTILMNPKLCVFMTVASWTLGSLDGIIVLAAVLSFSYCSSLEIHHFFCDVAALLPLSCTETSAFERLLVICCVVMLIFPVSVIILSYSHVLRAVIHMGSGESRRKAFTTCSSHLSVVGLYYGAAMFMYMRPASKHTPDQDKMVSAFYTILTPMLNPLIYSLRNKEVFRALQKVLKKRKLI
Procedure, shortened: as §1

OR2M5 D11G = tested on: OR2M5 D11G
Procedure, shortened: as §1

OR2J3 [2] = tested on: OR2J3; remark: listed apart in the source
Procedure, shortened: as §1
Target sequence in this assay (as listed by the source): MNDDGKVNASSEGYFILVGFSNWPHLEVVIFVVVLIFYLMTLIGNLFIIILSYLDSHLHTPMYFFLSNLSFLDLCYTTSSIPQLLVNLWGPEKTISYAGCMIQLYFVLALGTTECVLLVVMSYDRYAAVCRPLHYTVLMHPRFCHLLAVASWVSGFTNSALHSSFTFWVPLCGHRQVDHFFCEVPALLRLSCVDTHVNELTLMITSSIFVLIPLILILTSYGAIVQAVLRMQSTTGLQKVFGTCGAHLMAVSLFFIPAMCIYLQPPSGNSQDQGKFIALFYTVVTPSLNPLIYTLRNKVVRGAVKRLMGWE

OR2J3 [3] = tested on: OR2J3; remark: listed apart in the source
Procedure, shortened: as §1
Target sequence in this assay (as listed by the source): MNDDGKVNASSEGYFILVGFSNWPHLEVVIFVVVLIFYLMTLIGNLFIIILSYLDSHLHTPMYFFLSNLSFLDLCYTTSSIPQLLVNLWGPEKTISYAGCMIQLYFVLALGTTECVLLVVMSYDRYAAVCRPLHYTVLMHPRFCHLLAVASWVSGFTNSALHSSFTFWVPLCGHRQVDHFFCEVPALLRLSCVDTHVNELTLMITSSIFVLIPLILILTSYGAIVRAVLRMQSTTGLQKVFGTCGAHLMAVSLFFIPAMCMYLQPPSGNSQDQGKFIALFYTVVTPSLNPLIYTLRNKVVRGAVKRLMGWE

Measured: odorant receptor agonist call;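 also: active if original authors judged signal statistically different from baseline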

OR2M5 (Homo sapiens), sequence (A3KFT3 whole entry): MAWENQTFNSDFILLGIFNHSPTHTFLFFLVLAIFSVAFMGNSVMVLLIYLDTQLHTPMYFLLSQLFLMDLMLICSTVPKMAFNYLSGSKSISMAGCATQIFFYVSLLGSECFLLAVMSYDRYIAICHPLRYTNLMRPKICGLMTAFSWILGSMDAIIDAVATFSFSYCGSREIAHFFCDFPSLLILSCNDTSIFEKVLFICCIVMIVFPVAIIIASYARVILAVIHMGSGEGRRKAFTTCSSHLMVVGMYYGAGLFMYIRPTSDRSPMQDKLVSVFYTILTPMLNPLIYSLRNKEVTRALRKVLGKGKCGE
OR2T11 (Homo sapiens), sequence (Q8NH01 whole entry): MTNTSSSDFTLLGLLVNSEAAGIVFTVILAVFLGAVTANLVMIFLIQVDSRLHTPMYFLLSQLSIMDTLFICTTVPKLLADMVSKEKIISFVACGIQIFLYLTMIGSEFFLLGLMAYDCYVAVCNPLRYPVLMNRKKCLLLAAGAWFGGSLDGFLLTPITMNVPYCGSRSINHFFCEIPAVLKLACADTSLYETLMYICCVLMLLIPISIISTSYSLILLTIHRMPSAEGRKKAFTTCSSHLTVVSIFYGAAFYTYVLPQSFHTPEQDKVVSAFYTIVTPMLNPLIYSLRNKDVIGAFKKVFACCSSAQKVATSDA
OR2T12 (Homo sapiens), sequence (Q8NG77 whole entry): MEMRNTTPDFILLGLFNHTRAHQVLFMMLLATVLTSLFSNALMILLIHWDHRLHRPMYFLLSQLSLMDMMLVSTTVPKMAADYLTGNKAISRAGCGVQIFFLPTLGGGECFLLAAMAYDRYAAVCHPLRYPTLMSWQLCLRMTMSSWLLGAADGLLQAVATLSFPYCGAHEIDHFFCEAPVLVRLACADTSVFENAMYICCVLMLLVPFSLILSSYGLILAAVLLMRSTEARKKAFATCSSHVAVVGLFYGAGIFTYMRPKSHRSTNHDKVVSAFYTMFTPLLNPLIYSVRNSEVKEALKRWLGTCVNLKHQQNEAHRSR
OR2S2 (Homo sapiens), sequence (Q9NQN1 whole entry): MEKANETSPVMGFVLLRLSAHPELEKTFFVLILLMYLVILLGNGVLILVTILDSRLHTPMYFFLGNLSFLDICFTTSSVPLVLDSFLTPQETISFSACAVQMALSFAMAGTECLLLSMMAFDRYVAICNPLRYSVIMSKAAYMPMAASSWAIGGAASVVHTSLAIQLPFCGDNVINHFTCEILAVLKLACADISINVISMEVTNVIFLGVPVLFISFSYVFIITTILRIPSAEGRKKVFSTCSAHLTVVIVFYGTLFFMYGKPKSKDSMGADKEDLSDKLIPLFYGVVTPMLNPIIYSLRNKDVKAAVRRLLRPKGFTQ
OR2L8 (Homo sapiens), sequence (Q8NGY9 whole entry): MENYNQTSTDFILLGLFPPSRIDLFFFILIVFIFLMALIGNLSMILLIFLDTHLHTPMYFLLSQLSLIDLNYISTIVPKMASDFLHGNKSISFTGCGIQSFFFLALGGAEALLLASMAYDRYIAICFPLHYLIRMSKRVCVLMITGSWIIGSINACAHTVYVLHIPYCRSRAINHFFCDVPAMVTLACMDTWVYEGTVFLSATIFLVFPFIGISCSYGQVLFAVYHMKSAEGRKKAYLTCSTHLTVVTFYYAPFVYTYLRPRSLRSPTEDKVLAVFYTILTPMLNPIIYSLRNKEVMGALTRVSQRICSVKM
OR2K2 (Homo sapiens), sequence (Q8NGT1 whole entry): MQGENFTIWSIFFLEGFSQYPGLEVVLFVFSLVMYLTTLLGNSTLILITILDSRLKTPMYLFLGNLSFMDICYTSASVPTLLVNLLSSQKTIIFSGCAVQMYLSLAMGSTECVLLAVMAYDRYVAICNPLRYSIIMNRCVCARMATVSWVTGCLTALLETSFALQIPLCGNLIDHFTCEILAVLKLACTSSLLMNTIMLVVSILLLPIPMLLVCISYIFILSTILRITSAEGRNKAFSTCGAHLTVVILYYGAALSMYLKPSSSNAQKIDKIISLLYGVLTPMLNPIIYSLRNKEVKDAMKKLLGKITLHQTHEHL
OR2T1 (Homo sapiens), sequence (O43869 whole entry): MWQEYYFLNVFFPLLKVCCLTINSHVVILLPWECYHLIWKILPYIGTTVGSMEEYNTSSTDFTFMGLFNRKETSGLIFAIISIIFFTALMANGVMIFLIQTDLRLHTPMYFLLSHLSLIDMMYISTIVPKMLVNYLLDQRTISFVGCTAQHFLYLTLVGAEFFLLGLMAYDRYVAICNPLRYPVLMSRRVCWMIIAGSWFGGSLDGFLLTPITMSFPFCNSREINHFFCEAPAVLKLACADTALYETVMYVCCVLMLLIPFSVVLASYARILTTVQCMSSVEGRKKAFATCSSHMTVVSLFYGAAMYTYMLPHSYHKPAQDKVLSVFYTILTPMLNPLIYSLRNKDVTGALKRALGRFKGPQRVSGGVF
OR2L3 (Homo sapiens), sequence (Q8NG85 whole entry): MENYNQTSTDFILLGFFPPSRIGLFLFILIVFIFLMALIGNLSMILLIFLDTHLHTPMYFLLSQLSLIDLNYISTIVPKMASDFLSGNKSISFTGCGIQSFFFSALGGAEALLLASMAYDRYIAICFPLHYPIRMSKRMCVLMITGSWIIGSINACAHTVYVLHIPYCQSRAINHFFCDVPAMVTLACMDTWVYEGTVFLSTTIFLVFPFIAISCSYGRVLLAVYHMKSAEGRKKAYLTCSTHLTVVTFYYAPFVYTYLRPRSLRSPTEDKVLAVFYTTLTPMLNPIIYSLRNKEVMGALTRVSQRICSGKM
OR2M2 (Homo sapiens), sequence (Q96R28 whole entry): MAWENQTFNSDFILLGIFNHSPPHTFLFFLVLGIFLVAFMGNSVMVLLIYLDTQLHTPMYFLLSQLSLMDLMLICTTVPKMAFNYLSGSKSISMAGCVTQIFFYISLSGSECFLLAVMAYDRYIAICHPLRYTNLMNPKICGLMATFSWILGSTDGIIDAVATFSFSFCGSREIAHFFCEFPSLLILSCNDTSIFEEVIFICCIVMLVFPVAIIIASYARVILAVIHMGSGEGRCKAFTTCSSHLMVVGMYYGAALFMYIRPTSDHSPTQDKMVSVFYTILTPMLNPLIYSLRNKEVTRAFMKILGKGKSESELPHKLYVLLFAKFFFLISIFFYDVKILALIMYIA
OR2L5 (Homo sapiens), sequence (Q8NG80 whole entry): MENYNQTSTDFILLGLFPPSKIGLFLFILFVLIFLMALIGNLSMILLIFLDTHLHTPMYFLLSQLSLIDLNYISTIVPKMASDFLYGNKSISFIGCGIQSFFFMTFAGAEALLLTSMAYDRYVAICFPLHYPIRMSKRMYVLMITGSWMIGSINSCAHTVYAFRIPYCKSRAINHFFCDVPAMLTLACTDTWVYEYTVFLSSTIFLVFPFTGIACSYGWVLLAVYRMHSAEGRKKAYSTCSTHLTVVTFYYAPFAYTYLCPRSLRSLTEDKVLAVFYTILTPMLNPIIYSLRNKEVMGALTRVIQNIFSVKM
OR2M5 D11G, sequence (as listed by the source, stated change not applied): as the sequence (A3KFT3 whole entry) above, with D11G counted along it
OR2L2 (Homo sapiens), sequence (Q8NH16 whole entry): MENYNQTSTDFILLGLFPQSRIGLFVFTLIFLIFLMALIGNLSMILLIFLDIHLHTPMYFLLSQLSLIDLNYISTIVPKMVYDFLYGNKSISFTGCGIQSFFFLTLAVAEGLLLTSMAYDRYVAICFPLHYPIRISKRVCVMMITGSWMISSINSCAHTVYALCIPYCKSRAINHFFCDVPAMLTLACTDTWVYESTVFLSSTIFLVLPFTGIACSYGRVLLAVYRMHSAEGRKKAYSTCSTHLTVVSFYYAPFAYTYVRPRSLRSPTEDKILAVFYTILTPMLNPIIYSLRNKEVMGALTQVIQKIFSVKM

Cc1ccccc1O
inactive: OR2M3 (Homo sapiens)

C=CCc1ccc(OC)cc1
inactive: OR2M3 (Homo sapiens) | OR2T10 (Homo sapiens)

Cc1c([N+](=O)[O-])c(C)c([N+](=O)[O-])c(C(C)(C)C)c1[N+](=O)[O-]
not listed: OR2J3 [1] | OR2L2 (Homo sapiens) | OR2M4 (Homo sapiens) | OR2M5 D11G | OR2J3 [2] | OR2J3 [3]
inactive: all other assays above

C=CCSSCC=C
inactive: OR2M3 (Homo sapiens)

SCc1ccco1
inactive: OR2M3 (Homo sapiens)

C=CCOC(=O)Cc1ccccc1
not listed: OR2J3 [2] | OR2J3 [3]
inactive: all other assays above

O=Cc1ccccc1
inactive: OR2M4 (Homo sapiens) | OR2T10 (Homo sapiens)

CCOC(=O)Cc1ccccc1
inactive: OR2M3 (Homo sapiens)

C=CCc1ccccc1
inactive: OR2M7 (Homo sapiens)

CCC1CCC(=O)O1 (centres undefined)
inactive: OR2M7 (Homo sapiens)

O=c1cc(O)c2ccccc2o1
inactive: OR2M7 (Homo sapiens)

Cc1ccc(O)c(C)c1
inactive: OR2M3 (Homo sapiens)

CSSC
inactive: OR2M3 (Homo sapiens)

O=CC=Cc1ccccc1
active: OR2J3 [2] | OR2J3 [1] | OR2J3 [3] | OR2M4 (Homo sapiens) | OR2T10 (Homo sapiens)

Cc1cccc(C)c1
inactive: OR2L13 (Homo sapiens)

O=C(O)Cc1ccccc1
inactive: OR2M3 (Homo sapiens)

COc1ccc(C=O)cc1
inactive: OR2L13 (Homo sapiens) | OR2M3 (Homo sapiens)
